Reference: ChEMBL document CHEMBL1671809, “Discovery of phosphoric acid mono-{2-[(E/Z)-4-(3,3-dimethyl-butyrylamino)-3,5-difluoro-benzoylimino]-thiazol-3-ylmethyl} ester (Lu AA47070): a phosphonooxymethylene prodrug of a potent and selective hA(2A) receptor antagonist” (J Med Chem, 2011)
Values after ≈ are worked out from the molar mass of the structure shown.

Legend:
[1] = Oral bioavailability in Sprague-Dawley rat at 1 mg/kg; format: ADME, organism-based; details: in vivo
Procedure, shortened: (§1)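 Awake Sprague-Dawley rats carrying a carotid catheter were dosed with 0.5 mg/kg iv or 1 mg/kg po in aqueous 25% cremophore, n = 3 per route. Ten 100 μL blood samples were collected automatically over 20 h. Plasma was assayed by HTLC-MS/MS. Parameters came from a two-compartment model with first-order absorption (po) and elimination.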

[2] = Aqueous solubility of the compound at pH 7.4; format: physicochemical; details: buffer
Procedure, shortened: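 About 5 mg solid was shaken overnight in 1 mL of 25 mM phosphate buffer, pH 7.4, after 3 min sonication; more solid was added if it all dissolved. The suspension was filtered through 0.22 μm PVDF and the solution measured by HPLC against a standard curve.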

Adenosine receptor A3 = biological target: T1, Adenosine receptor A3 (Homo sapiens, UniProt P0DMS8); assay: Displacement of [3H]-AB-MECA from human recombinant adenosine A3 receptor expressed in CHO-K1 cells after 60 mins; format: cell-based
T1 sequence (P0DMS8 whole entry): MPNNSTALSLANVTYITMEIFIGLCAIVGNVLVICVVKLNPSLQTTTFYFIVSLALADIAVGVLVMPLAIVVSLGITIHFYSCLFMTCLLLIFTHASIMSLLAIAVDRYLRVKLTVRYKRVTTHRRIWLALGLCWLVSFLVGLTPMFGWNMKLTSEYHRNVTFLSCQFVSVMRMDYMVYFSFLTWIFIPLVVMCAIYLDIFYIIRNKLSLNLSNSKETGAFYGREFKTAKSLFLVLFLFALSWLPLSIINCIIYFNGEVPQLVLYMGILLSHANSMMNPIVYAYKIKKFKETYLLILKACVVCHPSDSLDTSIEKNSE

[3] = Protein binding in human serum at 1 uM after 60 mins by LC/MS-MS; format: ADME, cell-free; details: read-out: PPB (converted)
Homo sapiens = species on record: Homo sapiens; assay: Selectivity ratio of Ki for human adenosine A1 receptor to Ki for human adenosine A2A receptor
[4] = Volume of distribution at steady state in Sprague-Dawley rat at 0.5 mg/kg, iv and 1 mg/kg, po; format: ADME, organism-based; details: in vivo, read-out: Vdss; procedure, shortened: as §1
[5] = Plasma clearance in Sprague-Dawley rat at 0.5 mg/kg, iv and 1 mg/kg, po; format: ADME, organism-based; procedure, shortened: as §1
Adenosine receptor A1 = biological target: T2, Adenosine receptor A1 (Homo sapiens, UniProt P30542); assay: Displacement of [3H]-DPCPX from human adenosine A1 receptor expressed in CHO cells after 30 mins by scintillation counting; format: cell-based
T2 sequence (P30542 whole entry): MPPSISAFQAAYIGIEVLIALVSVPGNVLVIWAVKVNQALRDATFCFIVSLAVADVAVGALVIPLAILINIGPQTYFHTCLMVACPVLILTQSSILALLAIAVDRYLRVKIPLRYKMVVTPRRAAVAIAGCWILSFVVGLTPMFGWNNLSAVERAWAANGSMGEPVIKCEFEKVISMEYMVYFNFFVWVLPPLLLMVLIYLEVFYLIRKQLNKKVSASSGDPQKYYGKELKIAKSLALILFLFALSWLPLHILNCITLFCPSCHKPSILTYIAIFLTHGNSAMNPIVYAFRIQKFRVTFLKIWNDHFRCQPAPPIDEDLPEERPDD
Procedure, shortened: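 CHO-hA1 membranes at 10.8 μg protein/well, pretreated with adenosine deaminase (2 U/mL, 30 min, 37 C), were incubated with 1 nM [3H]-DPCPX in 50 mM Tris/HCl pH 7.4 for 30 min at 25 C across 10 compound concentrations. Filtration on PEI-soaked GF/B, scintillation counting. Nonspecific binding by CGS15943. Ki by Cheng-Prusoff. Means of ≥2 determinations.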

Rattus norvegicus = assay: Cmax in Sprague-Dawley rat at 1 mg/kg, po; format: ADME, organism-based; parameters: dose 1 mg/kg, route oral; details: in vivo; procedure, shortened: as §1
[6] = Protein binding in dog serum at 1 uM after 60 mins by LC/MS-MS; format: ADME, cell-free, Canis lupus familiaris; details: read-out: PPB (converted)
Adenosine receptor A2a = Adenosine receptor A2a (Homo sapiens, UniProt P29274); assay: Displacement of [3H]-ZM241385 from human adenosine A2A receptor expressed in high five cells after 30 mins by scintillation counting
Adenosine receptor A2a, sequence (P29274 whole entry): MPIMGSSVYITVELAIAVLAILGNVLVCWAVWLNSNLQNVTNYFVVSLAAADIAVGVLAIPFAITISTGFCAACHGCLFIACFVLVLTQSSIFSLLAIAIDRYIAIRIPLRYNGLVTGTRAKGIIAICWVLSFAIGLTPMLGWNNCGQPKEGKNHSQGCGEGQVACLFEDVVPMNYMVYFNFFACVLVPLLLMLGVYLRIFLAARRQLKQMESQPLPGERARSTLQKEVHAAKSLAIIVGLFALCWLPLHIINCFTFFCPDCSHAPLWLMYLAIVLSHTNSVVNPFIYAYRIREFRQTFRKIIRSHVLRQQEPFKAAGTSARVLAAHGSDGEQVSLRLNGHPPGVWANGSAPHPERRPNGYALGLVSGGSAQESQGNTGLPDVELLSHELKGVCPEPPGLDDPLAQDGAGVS

bioavailability [1]: 88%
solubility [2]: 1 µg/mL (≈ 2.83 µM)
Ki (Adenosine receptor A3): > 10 µM
fraction unbound at 1 h, 1 µM [3]: 0.15
Ratio Ki (Homo sapiens): 69
Vd [4]: 1 L/kg
clearance [5]: 5 mL/min/kg
Ki (Adenosine receptor A1): 410 nM
Cmax (Rattus norvegicus): 878 ng/mL
fraction unbound at 1 h, 1 µM [6]: 0.13
Ki (Adenosine receptor A2a): 5.9 nM
SMILES: CC(C)(C)CC(=O)Nc1c(F)cc(C(=O)Nc2nccs2)cc1F
